Data as given in ChEMBL document CHEMBL1153536, “5-lipoxygenase-activating protein inhibitors: development of 3-[3-tert-butylsulfanyl-1-[4-(6-methoxy-pyridin-3-yl)-benzyl]-5-(pyridin-2-ylmethoxy)-1H-indol-2-yl]-2,2-dimethyl-propionic acid (AM103)” (J Med Chem, 2009).
The source made the active and inactive calls. The rule behind the calls is not given here.

Assays:
[1] = Inhibition of calcium ionophore A-23187-stimulated LTB4 production in human leukocytes by ELISA; format: functional, cell-based; conditions: Leukocyte
In short: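 Dextran-sedimented, hypotonically lysed human leukocytes at 1.25 × 10^5 cells/mL, preincubated 5 min at 37 °C with compound in DMSO. Stimulated 5 min at 37 °C with A23187 (5 μL of 0.5 mM into 250 μL). Supernatant LTB4 measured by ELISA at 1:4 dilution; IC50 by nonlinear regression of % inhibition vs log concentration.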

[2] = molecular target: T1, Arachidonate 5-lipoxygenase-activating protein (Homo sapiens, UniProt P20292); experiment: Displacement of [3H]3-[5-(pyrid-2-ylmethoxy)-3-tert-butylthio-1-benzyl-indol-2-yl]-2,2-dimethylpropionic acid from FLAP in human polymorphonuclear cell membrane
T1 sequence (P20292 whole entry): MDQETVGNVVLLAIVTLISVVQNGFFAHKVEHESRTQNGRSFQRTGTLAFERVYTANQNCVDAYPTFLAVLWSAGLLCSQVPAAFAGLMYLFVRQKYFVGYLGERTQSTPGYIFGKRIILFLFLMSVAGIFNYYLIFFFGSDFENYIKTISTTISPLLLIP

Blood = experiment: Inhibition of calcium ionophore A-23187-stimulated LTB4 production in human whole blood by ELISA; format: functional, tissue-based
In short: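 Heparinized human whole blood preincubated 15 min at 37 °C with compound in DMSO. Stimulated 30 min at 37 °C with A23187 (2 μL of 1.5 mM into 150 μL). Plasma LTB4 measured by ELISA at 1:100 dilution; IC50 by nonlinear regression. A single value is one assay averaging two donors.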

Cytochrome P450 2D6 = Cytochrome P450 2D6 (Homo sapiens, UniProt P10635); experiment: Inhibition of CYP2D6; format: ADME
Sequence of Cytochrome P450 2D6 (P10635 whole entry): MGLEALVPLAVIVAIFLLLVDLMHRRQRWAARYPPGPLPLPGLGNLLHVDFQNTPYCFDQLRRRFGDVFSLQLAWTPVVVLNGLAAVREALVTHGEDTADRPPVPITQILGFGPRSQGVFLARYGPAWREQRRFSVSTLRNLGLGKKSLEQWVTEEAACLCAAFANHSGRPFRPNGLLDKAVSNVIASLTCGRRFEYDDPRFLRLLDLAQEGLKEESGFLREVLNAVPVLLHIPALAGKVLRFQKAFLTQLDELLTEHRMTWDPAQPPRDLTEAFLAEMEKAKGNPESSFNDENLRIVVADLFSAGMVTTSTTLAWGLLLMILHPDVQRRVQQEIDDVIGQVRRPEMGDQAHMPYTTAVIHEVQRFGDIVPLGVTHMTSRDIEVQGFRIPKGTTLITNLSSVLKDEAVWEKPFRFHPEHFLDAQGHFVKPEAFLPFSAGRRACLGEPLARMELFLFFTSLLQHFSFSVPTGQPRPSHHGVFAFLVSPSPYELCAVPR

Rattus norvegicus [3] = experiment: (§1) Bioavailability in Sprague-Dawley rat at 2 mg/kg, iv and 10 mg/kg, po; format: ADME, organism-based; conditions: in vivo
In short: (§2)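 Male rats fasted overnight, 2 or 3 per route. Dosing was 2 mg/kg i.v. as a jugular bolus in PEG400/ethanol/water (40/10/50) and 10 mg/kg p.o. by gavage in 0.5% methylcellulose. Jugular cannula blood was sampled up to 24 h (8-9 samples). Plasma was acetonitrile-precipitated with buspirone internal standard and quantified by LC-MS/MS, positive ESI MRM, calibration […], LLOQ 1-5 ng/mL.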

Cytochrome P450 3A4 [4] = molecular target: T2, Cytochrome P450 3A4 (Homo sapiens, UniProt P08684); experiment: Inhibition of CYP3A4; format: ADME
T2 sequence (P08684 whole entry): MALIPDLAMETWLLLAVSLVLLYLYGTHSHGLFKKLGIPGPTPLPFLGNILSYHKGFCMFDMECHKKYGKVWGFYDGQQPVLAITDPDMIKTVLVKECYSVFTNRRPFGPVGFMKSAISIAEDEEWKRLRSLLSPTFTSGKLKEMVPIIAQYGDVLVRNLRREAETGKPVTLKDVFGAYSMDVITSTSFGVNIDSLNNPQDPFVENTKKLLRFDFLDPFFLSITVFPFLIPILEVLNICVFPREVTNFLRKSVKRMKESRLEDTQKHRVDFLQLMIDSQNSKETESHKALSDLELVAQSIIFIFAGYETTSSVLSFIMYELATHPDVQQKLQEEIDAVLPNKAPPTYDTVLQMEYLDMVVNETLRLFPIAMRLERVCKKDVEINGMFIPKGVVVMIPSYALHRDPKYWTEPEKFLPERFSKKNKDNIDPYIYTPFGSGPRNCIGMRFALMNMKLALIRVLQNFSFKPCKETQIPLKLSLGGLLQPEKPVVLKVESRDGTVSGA

[5] = Volume of distribution at steady state in Sprague-Dawley rat at 2 mg/kg, iv and 10 mg/kg, po; format: ADME, organism-based; conditions: in vivo, read-out: Vdss; in short: as §2
[6] = Cmax in Sprague-Dawley rat after 10 mg/kg oral dose; format: ADME, organism-based; set-up: dose 10 mg/kg, route oral; conditions: in vivo; in short: as §2
[7] = Half life in Sprague-Dawley rat at 2 mg/kg, iv; format: ADME, organism-based; set-up: dose 2 mg/kg, route intravenous; conditions: in vivo; in short: as §2
Cytochrome P450 2C9 = Cytochrome P450 2C9 (Homo sapiens, UniProt P11712); experiment: Inhibition of CYP2C9; format: ADME
Sequence of Cytochrome P450 2C9 (P11712 whole entry): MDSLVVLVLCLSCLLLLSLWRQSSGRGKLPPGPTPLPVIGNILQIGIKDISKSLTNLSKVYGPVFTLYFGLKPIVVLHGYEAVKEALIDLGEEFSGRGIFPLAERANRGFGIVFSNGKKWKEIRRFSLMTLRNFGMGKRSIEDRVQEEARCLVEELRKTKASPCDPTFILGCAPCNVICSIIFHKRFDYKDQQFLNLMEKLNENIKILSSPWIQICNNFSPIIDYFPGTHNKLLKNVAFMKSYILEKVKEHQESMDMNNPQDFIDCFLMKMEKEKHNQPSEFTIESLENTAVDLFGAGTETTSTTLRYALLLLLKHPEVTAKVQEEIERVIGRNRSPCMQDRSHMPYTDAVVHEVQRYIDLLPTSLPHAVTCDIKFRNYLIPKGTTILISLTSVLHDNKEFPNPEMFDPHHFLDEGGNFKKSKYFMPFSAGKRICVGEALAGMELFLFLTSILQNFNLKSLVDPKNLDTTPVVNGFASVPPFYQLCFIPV

[8] = molecular target: Prostaglandin G/H synthase 1 (Homo sapiens, UniProt P23219); experiment: Inhibition of COX1 in human whole blood; format: tissue-based
Sequence of Prostaglandin G/H synthase 1 (P23219 whole entry): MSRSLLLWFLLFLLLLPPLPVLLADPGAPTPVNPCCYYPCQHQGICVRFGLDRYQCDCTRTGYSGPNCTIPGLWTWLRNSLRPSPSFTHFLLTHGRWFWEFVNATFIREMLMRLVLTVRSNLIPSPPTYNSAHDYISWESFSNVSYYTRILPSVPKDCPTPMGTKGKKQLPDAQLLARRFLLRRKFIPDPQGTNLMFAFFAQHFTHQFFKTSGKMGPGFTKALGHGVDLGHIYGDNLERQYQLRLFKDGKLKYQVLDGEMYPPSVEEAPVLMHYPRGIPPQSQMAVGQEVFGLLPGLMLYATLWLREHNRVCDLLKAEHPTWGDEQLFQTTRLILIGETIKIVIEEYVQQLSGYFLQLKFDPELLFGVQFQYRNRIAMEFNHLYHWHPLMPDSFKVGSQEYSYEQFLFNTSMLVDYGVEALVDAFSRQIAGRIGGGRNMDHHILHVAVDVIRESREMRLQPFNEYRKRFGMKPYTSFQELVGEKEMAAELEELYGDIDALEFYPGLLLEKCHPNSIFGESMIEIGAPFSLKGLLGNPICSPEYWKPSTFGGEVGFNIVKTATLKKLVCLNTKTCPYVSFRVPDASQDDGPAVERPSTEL

[9] = Clearance in Sprague-Dawley rat 10 mg/kg, po; format: ADME, organism-based; set-up: dose 10 mg/kg, route oral; conditions: in vivo; in short: as §2
[10] = as §1; format: ADME, organism-based; conditions: Sprague-Dawley, in vivo; in short: as §2
[11] = AUC in Sprague-Dawley rat at 10 mg/kg, po; format: ADME, organism-based; set-up: dose 10 mg/kg, route oral; conditions: plasma; in short: as §2
Rattus norvegicus [12] = experiment: Volume of distribution at steady state in Sprague-Dawley rat at 10 mg/kg, po; format: ADME, organism-based; set-up: dose 10 mg/kg, route oral; conditions: in vivo; in short: as §2
[13] = Half life in Sprague-Dawley rat at 10 mg/kg, po; format: ADME, organism-based; set-up: dose 10 mg/kg, route oral; conditions: in vivo; in short: as §2
CYP3A4 = CYP3A4 (Homo sapiens, UniProt P08684); experiment: Inhibition of CYP3A4 at 10 uM; format: ADME
Sequence of CYP3A4 (P08684 whole entry): as the sequence (P08684 whole entry) above

[14] = Half life in Sprague-Dawley rat at 2 mg/kg, iv after 6 to 24 hrs; format: ADME, organism-based; set-up: dose 2 mg/kg, route intravenous; conditions: in vivo; in short: as §2
[15] = Clearance in Sprague-Dawley rat at 2 mg/kg, iv and 10 mg/kg, po; format: ADME, organism-based; conditions: in vivo; in short: as §2
[16] = Plasma concentration in BALB/c mouse at 10 mg/kg, po after 6 hrs; format: ADME, organism-based; set-up: dose 10 mg/kg, route oral
In short: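 Female BALB/c mice, separate cohort (n = 6). Single oral dose 10 mg/kg; plasma drug level measured 6 h post-dose.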

Cytochrome P450 3A4 [17] = molecular target: T2, Cytochrome P450 3A4; experiment: Inhibition of CYP3A4 assessed as inhibition rate
Mus musculus [18] = experiment: Antiasthamatic activity against ovalbumin-induced airway lung inflammation in BALB/c mouse bronchoalveolar lavage model assessed as inhibition of increase in IL5 level at 10 mg/kg, po every 6 hrs administered 2 hrs prior to ovalbumin-challenge after 24 hrs; format: functional, organism-based; set-up: dose 10 mg/kg
In short: (§3)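 Female BALB/c mice (20-25 g) were sensitized i.p. with OVA 100 μg/alum on days 0 and 14, then given intranasal OVA 50 μg in saline on day 21 under isoflurane. Oral 0.5% methocel vehicle or drug 10 mg/kg started 2 h before challenge, then every 6 h (4 doses). BAL with 4 × 0.3 mL PBS at 24 h; CysLTs and IL-5 by EIA, EPO by peroxidase assay.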

Mus musculus [19] = experiment: Antiasthamatic activity against ovalbumin-induced airway lung inflammation in BALB/c mouse bronchoalveolar lavage model assessed as inhibition of increase om cysteinyl leukotrienes level at 10 mg/kg, po every 6 hrs administered 2 hrs prior to ovalbumin-challenge after 24 hrs; format: functional; in short: as §3
[20] = Half life in dog at 2 mg/kg, iv; format: ADME, organism-based, Canis lupus familiaris; set-up: dose 2 mg/kg, route intravenous; conditions: in vivo
[21] = Bioavailability in dog at 2 mg/kg, iv and 5 mg/kg, po; format: ADME, organism-based, Canis lupus familiaris; conditions: in vivo
Cytochrome P450 1A2 = molecular target: T3, Cytochrome P450 1A2 (Homo sapiens, UniProt P05177); experiment: Inhibition of CYP1A2; format: ADME
T3 sequence (P05177 whole entry): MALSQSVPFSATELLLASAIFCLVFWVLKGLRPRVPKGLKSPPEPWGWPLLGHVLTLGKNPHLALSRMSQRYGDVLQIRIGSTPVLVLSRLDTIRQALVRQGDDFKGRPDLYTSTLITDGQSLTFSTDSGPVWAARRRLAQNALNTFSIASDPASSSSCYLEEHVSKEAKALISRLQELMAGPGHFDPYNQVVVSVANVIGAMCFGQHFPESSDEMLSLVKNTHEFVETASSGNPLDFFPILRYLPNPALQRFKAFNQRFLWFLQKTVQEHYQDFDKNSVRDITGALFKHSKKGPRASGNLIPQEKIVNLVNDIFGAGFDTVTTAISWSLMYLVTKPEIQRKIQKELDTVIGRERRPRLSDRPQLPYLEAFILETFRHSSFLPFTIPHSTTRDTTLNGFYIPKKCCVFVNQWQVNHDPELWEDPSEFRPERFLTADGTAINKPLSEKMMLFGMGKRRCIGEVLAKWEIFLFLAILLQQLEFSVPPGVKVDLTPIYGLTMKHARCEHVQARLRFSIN

[22] = Volume of distribution in dog at 2 mg/kg, iv and 5 mg/kg, po; format: ADME, organism-based, Canis lupus familiaris; conditions: in vivo
Cytochrome P450 2C19 = Cytochrome P450 2C19 (Homo sapiens, UniProt P33261); experiment: Inhibition of CYP2C19; format: ADME
Sequence of Cytochrome P450 2C19 (P33261 whole entry): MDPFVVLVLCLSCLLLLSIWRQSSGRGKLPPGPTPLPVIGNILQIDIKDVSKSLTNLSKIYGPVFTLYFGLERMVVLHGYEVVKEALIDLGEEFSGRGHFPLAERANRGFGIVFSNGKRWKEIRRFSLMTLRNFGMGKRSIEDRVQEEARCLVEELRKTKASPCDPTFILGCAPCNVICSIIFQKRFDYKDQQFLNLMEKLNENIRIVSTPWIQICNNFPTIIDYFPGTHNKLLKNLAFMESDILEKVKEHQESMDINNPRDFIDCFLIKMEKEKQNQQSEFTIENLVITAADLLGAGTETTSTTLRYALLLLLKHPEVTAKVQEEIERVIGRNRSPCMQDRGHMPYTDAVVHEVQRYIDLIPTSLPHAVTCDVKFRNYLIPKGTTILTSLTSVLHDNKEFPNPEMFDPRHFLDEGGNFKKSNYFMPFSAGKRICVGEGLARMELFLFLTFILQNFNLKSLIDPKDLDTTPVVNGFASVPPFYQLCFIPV

Mus musculus [23] = experiment: Antiasthamatic activity against ovalbumin-induced airway lung inflammation in BALB/c mouse bronchoalveolar lavage model assessed as inhibition of increase in eosinophile peroxidase level at 10 mg/kg, po every 6 hrs administered 2 hrs prior to ovalbumin-challenge after 24 hrs; format: functional; in short: as §3

Row | SMILES | IC50 [1] [nM] | IC50 [2] [nM] | IC50 (Blood) [nM] | IC50 (Cytochrome P450 2D6) [nM] | Cmax [6] [ng/mL] | IC50 (Cytochrome P450 2C9) [nM] | further results
1 | CC(C)(Cc1c(CC2CCC2)c2cc(OCc3ccccn3)ccc2n1Cc1ccc(-c2nccs2)cc1)C(=O)O | 1.1 | 6.6 | 391 | – | – | – | –
2 | COc1ccc(-c2cccc(Cn3c(CC(C)(C)C(=O)O)c(SC(C)(C)C)c4cc(OCc5ccccn5)ccc43)c2)cn1 | 1.2 | 5.5 | 934 | – | – | – | IC50 [8]: 420 nM
3 | Cc1ccc(-c2ccc(Cn3c(CC(C)(C)C(=O)O)c(SC(C)(C)C)c4cc(OCc5ccccn5)ccc43)cc2)nn1 | 17 | 27 | 4370 | – | – | – | –
4 | CC(C)(C)Sc1c(CC(C)(C)C(=O)O)n(Cc2ccc(-c3cccnc3)cc2)c2ccc(OCc3ccccn3)cc12 | 3.4 | 9 | 370 | 2600 | 920 | 15500 | half-life [14]: 7.6 h; bioavailability [10]: 8%; AUC [11]: 1880 ng·h/mL; IC50 (Cytochrome P450 3A4 [4]): 4700 nM; Vd [5]: 0.38 L/kg; clearance [15]: 7 mL/min/kg
5 | CC(C)(Cc1c(C(=O)C2CCC2)c2cc(OCc3ccccn3)ccc2n1Cc1ccc(-c2nccs2)cc1)C(=O)O | 130 | 444 | 33500 | – | – | – | –
6 | COc1nc(-c2ccc(Cn3c(CC(C)(C)C(=O)O)c(SC(C)(C)C)c4cc(OCc5ccccn5)ccc43)cc2)cs1 | – | 3.3 | – | – | – | – | TDI (Cytochrome P450 3A4 [17]): 0.018 min⁻¹

More lines, in order of falling IC50 [2], values ahead:

Row | IC50 [1] [nM] | IC50 [2] [nM] | IC50 (Blood) [nM] | IC50 (Cytochrome P450 2D6) [nM] | Cmax [6] [ng/mL] | IC50 (Cytochrome P450 2C9) [nM] | SMILES | further results
7 | 19 | 299 | 5520 | – | – | – | CC(C)(Cc1cc2cc(OCc3ccccn3)ccc2n1Cc1ccc(-c2nccs2)cc1)C(=O)O | –
8 | 12 | 28 | 1650 | – | – | – | CC(C)(C)Sc1c(CC(C)(C)C(=O)O)n(Cc2ccc(-c3cnccn3)cc2)c2ccc(OCc3ccccn3)cc12 | –
9 | 3.3 | 7.7 | 1040 | – | – | – | CC(C)(C)Sc1c(CC(C)(C)C(=O)O)n(Cc2ccc(-c3cncnc3)cc2)c2ccc(OCc3ccccn3)cc12 | –
10 | 4.1 | 6.8 | 277 | > 10000 | 21800 | > 10000 | COc1ccc(-c2ccc(Cn3c(CC(C)(C)C(=O)O)c(SC(C)(C)C)c4cc(OCc5ccccn5)ccc43)cc2)nc1 | CL/F [9]: 2.8 mL/min/kg; bioavailability [10]: 100%; AUC [11]: 61600 ng·h/mL; Vdss (Rattus norvegicus [12]): 0.51 L/kg; half-life [13]: 1.9 h; inhibition at 10 µM (CYP3A4): 61%
11 | 0.5 | 4.2 | 349 | > 30000 | 9000 | > 50000 | COc1ccc(-c2ccc(Cn3c(CC(C)(C)C(=O)O)c(SC(C)(C)C)c4cc(OCc5ccccn5)ccc43)cc2)cn1 | concentration at 6 h [16]: 406 nM; bioavailability [10]: 100%; AUC [11]: 26000 ng·h/mL; TDI (Cytochrome P450 3A4 [17]): 0.015 min⁻¹; IC50 (Cytochrome P450 3A4 [4]): > 50000 nM; Vd [5]: 0.3 L/kg; Activity (Mus musculus [18]): Active; inhibition in vivo at 10 mg/kg (Mus musculus [19]): 60%; half-life [20]: 5.2 h; bioavailability [21]: 64%; IC50 (Cytochrome P450 1A2): > 50000 nM; Vd [22]: 0.41 L/kg; IC50 (Cytochrome P450 2C19): > 50000 nM; half-life [7]: 2.2 h; clearance [15]: 5.4 mL/min/kg; inhibition in vivo at 10 mg/kg (Mus musculus [23]): 60%
12 | 3.6 | 4 | 1580 | > 30000 | 7900 | 26900 | COc1ccc(-c2ccc(Cn3c(CC(C)(C)C(=O)O)c(SC(C)(C)C)c4cc(OCc5ccccn5)ccc43)cc2)nn1 | F (Rattus norvegicus [3]): 42%; IC50 (Cytochrome P450 3A4 [4]): 15100 nM; Vd [5]: 0.47 L/kg; half-life [7]: 2.1 h
